# TAAR1 antagonist = human TAAR1 antagonism. Q96RJ0. CHO RD-HGA16 TAAR1, Fluo-8 calcium fluorescence, antagonist. inhibition, % at 3 µM. actives 1.5% (n = 360,000). AID 624466;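 active = inhibition above a per-plate cutoff, the mean inhibition of test compounds on that plate plus 3 SD, cut at about 49% in these data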;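 also: 0% = DMSO plus EC80 beta-PEA response and 100% = DMSO alone without agonist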
#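 System: RD-HGA16 CHO cells with stable hTAAR1 and Gα16 | Probe or stimulus: EC80 β-phenethylamine stimulus | Dosing: 3 µM, single point | Times: Dye loading 75 min at 37 °C, then 30 min room temperature | Measured by: Fluo-8 calcium-sensitive fluorescence | Read-out basis: % inhibition of agonist calcium response | Replicates: n of 1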
# TAAR1 ag = agonists of human TAAR1 | CHO RD-HGA16 TAAR1, Fluo-8 calcium fluorescence; vehicle wells 0%, saturating PEA agonist 100% | Q96RJ0 | activation, % at 3 µM | actives 0.99% (n = 360,000) | AID 624467;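 active = activation above the mean activation of all test compounds in the run plus 3 SD, cut at about 38% in these data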
#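 System: CHO-derived RD-HGA16 cells with stable Gα16 and human TAAR1 / Times: 17-24 h plating, Fluo-8 75 min 37 °C, 30 min RT / Technique: calcium-sensitive Fluo-8 signal, excitation 470-495, emission 515-575 nm / Measure: % activation relative to PEA EC100 response / Benchmarks: DMSO and PEA EC100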
# OXTR ag = activates the human oxytocin receptor; P30559; CHO-OTR cells, Fluo-8 calcium fluorescence; normalized: DMSO 0%, oxytocin 100%; activation, % at 3 µM; actives 0.32% (n = 320,000); AID 2435;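 active = activation above the mean of all tested compounds plus 3 SD, cutoff set per screening run, cut at about 20% in these data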;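 also: peak over basal fluorescence ratio from a 100 s FLIPR kinetic read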
# OXTR potentiate = potentiators of human oxytocin receptor; CHO-OTR cells, Fluo-8 calcium fluorescence, potentiator mode; 0% = oxytocin EC15, 100% = EC100; activation, % at 3 µM; actives 0.061% (n = 320,000);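 active = activation above that plate's cutoff, the mean activation of tested compounds plus 3 SD, cut at about 6.6% in these data, passing the limit was not always enough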;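 also: 100% uses oxytocin at 75 nM as the full agonist control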
#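 Replication – single well per compound, singlicate · Assay system – CHO cell line stably expressing human OTR · Timing – 6 min pre-incubation, 100 s read · Measure – normalized max/min fluorescence ratio, % activation · Doses – 3.0 µM, one dose · Detection – Fluo-8 calcium dye fluorescence · Probe or stimulus – oxytocin near EC15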
# V1aR counter = V1a receptor agonism, counter-screen for OXTR agonists; P37288; CHO-V1R cells, Fluo-8 calcium fluorescence, agonist mode; 0% DMSO, 100% 3 nM vasopressin; activation, % at 3 µM; actives 0.25% (n = 320,000); AID 2797;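 active = activation above the mean activation of all tested compounds plus 3 SD, per screening run, cut at about 20% in these data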;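 also: signal is peak over basal fluorescence ratio across a 100 second FLIPR read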
# Target sequence (P37288 whole entry, looked up): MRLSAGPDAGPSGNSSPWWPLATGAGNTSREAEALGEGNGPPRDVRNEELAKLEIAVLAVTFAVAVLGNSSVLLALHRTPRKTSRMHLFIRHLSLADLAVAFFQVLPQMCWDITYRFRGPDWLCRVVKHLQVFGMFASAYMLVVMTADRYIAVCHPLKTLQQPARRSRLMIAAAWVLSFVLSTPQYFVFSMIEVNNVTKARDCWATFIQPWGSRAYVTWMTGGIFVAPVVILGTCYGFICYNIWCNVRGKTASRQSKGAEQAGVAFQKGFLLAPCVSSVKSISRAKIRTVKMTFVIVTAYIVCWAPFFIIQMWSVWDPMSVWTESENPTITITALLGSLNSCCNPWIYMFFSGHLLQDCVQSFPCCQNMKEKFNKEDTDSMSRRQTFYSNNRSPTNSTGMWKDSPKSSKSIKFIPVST
# An asterisk follows results filed as active; x = no result shown. In the library only some 2.3% were active in any assay of this set; here they are far more common.
SMILES,TAAR1 antagonist,TAAR1 ag,OXTR ag,OXTR potentiate,V1aR counter
Cc1ccc(C)c(C(O)c2ncc(-c3ccc(C(F)(F)F)cc3)[nH]2)c1 (stereo not drawn),49*,22,x,x,x
Oc1nc(Nc2cccc(Cl)c2)sc1/C=C1\C=Nc2ccccc21,54*,-2,-2,-7,-1
CN(C)/C=C\C(=C/C(=O)C(F)(F)F)Nc1ccccc1Oc1ccccc1,15,14,-1,3,-1
Cc1[nH]c2ccccc2c1C(=O)COC(=O)c1ccccc1O,65*,12,5,-6,4
O=C(C1CCN(c2ncnc3c2nc2n3CCCCC2)CC1)N1CCN(c2cccc(Cl)c2)CC1,63*,9,5,-8,14
O=C(NCCc1ccccc1)c1cc(-c2ccc3c(c2)OCO3)on1,11,38*,-1,-6,-1
COCC(=O)Nc1ncc(S(=O)(=O)c2ccc([N+](=O)[O-])cc2)s1,7,2,5,-3,4
COc1c(C)cc(C(O)c2ncc(-c3ccccc3)[nH]2)cc1C (stereo not drawn),-21,5,x,x,x
C=CCC[C@H](Cc1ccc(F)cc1)C(=O)OC[C@H](Cc1c[nH]c2ccccc12)NC(=O)[C@@H](CC=C)CC(=O)N[C@H](CO)Cc1ccccc1,57*,14,0,-8,0
COc1ccc(NC(=O)COc2ccc(N(C)S(=O)(=O)c3ccc(Cl)cc3)cc2)cc1OC,61*,8,14,-22,11
COc1ccc(CN(C)C(=O)C(CCSC)NS(=O)(=O)c2ccc3c(c2)OCCO3)c(OC)c1OC (stereo not drawn),56*,12,x,x,x
CN(C(=O)COc1ccccc1C(=O)NCCOc1ccccc1)c1ccccc1,75*,16,2,-12,6
O=C(Nc1ccccc1C(F)(F)F)NC1(C(=O)N2CCOCC2)CCCCC1,-17,-1,x,x,x
COc1cc(C(=O)Nc2nccs2)c(Br)c(OC)c1OC,51*,16,1,-20,2
COc1cc(C2c3[nH]c4ccccc4c3C[C@@H]3C(=O)N(Cc4ccco4)CC(=O)N23)cc(OC)c1OC (stereo partly drawn),53*,30,8,-13,11
Cc1cccc(C)c1-n1nnnc1C1(C)CCC(=O)N1CC(F)(F)F (stereo not drawn),-7,2,x,x,x
O=C(NC1CCCCC1)C(c1ccncc1)n1c(=O)c(-c2cc3ccccc3[nH]2)nc2ccccc21 (stereo not drawn),15,1,x,x,x
COc1ccc(-c2cc(C(=O)N3CCN(c4ccccc4F)CC3)c3ccccc3n2)c(OC)c1,33,7,0,1,1
Cc1ccccc1Cn1cc(NC(=O)c2noc3c2CC(C(C)(C)C)CC3)cn1 (stereo not drawn),63*,39*,1,-6,0
O=C(N[C@@H](Cc1cccnc1)C(=O)N1CCC[C@H]1C(=O)NCc1ccccc1)c1ccc(Cl)cc1Cl,-26,2,x,x,x
CCc1cc(Cn2nc(-c3ccccc3)cc2C(=O)NCCOC)on1,-3,13,0,-4,1
COc1ccc(-c2cc(C(F)(F)F)n3nc(C(N)=O)cc3n2)cc1,-6,1,x,x,x
COc1cccc(-c2c(C(=O)N/N=C/c3ccncc3)nnn2-c2nonc2N)c1,3,16,2,0,4
O=C(NCCCc1ccccc1)C(=O)NCC1OCCN1S(=O)(=O)c1cc(F)ccc1F (stereo not drawn),-2,1,-1,-7,3
Brc1ccc(CSc2ccc3nnc(-c4ccccn4)n3n2)cc1,39,5,0,-7,0
CN1C(=O)CSc2ccc(NC(=O)N3CCc4ccccc43)cc21,56*,20,-1,-2,0
CC(C)CNC(=O)c1cccc(NC(=O)c2ccccc2-c2ccccc2C(=O)O)c1,-11,1,1,-3,2
O=[N+]([O-])c1ccc(CN2CCC(Cc3ccccc3)CC2)cc1,0,-2,x,x,x
O=C(CCC(=O)Nc1ccccc1)NNC(=O)c1cccs1,6,39*,0,3,0
CC(=O)Nc1cccc(-c2csc(C(O)c3cccc(Cl)c3)n2)c1 (stereo not drawn),19,10,x,x,x

# High-throughput results deposited in PubChem BioAssay by The Scripps Research Institute Molecular Screening Center.
